These results are taken from ChEMBL document CHEMBL4229344 (Eur J Med Chem, 2018).

Data set [1] deals with Tyrosine-protein kinase ABL1 (Homo sapiens), P00519 [F317I]. Nature of the data set: Binding affinity to human non-phosphorylated ABL1 F317I mutant (S229 to K512 residues) expressed in mammalian expression system assessed as residual binding level at 1 uM by Kinomescan method relative to control. The essentials: (§1)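 Kinome-wide single-concentration binding screen (KINOMEscan) at 1 μM against a panel of 468 purified kinases and mutants. Read-out is relative binding of each kinase compared with control. Selectivity across the panel was summarised as an S(10) score.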

The subject of data set [2] is ALK tyrosine kinase receptor (Homo sapiens), Q9UM73 [C1156Y]. The data set is described as follows: Binding affinity to wild-type human partial length ALK C1156Y mutant (I1088 to E1409 residues) expressed in mammalian expression system assessed as residual binding level at 1 uM by Kinomescan method relative to control. The essentials:
(§2)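 Single-concentration KINOMEscan (DiscoverX) binding screen at 1 μM against a panel of 468 purified kinases and mutants. The read-out is binding relative to control.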

For data set [3], the target named is Calcium/calmodulin-dependent protein kinase type II subunit delta (Homo sapiens) (UniProt Q13557). Nature of the data set: Binding affinity to wild-type human partial length CAMK2D (M1 to E329 residues) expressed in bacterial expression system assessed as residual binding level at 1 uM by Kinomescan method relative to control.
Data set [4] concerns the target Cyclin-dependent kinase-like 3 (Homo sapiens) (UniProt Q8IVW4). The data set is described as follows: Binding affinity to wild-type human partial length CDKL3 (M1 to D327 residues) expressed in bacterial expression system assessed as residual binding level at 1 uM by Kinomescan method relative to control. The method in brief: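 Kinome-wide competition binding screen against a panel of 468 purified kinases/mutants, with the test compound at a single concentration of 1 μM. Read-out is the relative binding activity of each kinase in the presence of compound.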

In data set [5] the target is Dual specificity protein kinase CLK1 (Homo sapiens) (UniProt P49759). Nature of the data set: Binding affinity to wild-type human full length CLK1 (M1 to I484 residues) expressed in bacterial expression system assessed as residual binding level at 1 uM by Kinomescan method relative to control. The essentials:
(§3)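 KINOMEscan competition binding against 468 purified kinases/mutants, test compound at 1 µM; residual binding relative to control.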

Data set [6] addresses Casein kinase II subunit alpha (Homo sapiens) (UniProt P68400). Nature of the data set: Binding affinity to wild-type human full length CSNK2A1 (M1 to Q391 residues) expressed in mammalian expression system assessed as residual binding level at 1 uM by Kinomescan method relative to control. The method in brief: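 Single-concentration (1 μM) competition-binding screen run by KINOMEscan against a panel of 468 purified kinases and mutants. The read-out is the relative binding activity of the test compound to each kinase.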

For data set [7], the target named is Death-associated protein kinase 2 (Homo sapiens) (UniProt Q9UIK4). The data set is described as follows: Binding affinity to wild-type human full length DAPK2 (M1 to S370 residues) expressed in bacterial expression system assessed as residual binding level at 1 uM by Kinomescan method relative to control. The method in brief: as §3
The target in data set [8] is Receptor-type tyrosine-protein kinase FLT3 (Homo sapiens) (UniProt P36888). The data set is described as follows: Binding affinity to wild-type human partial length FLT3 (V592 to Y969 residues) expressed in bacterial expression system assessed as residual binding level at 1 uM by Kinomescan method relative to control.
Data set [9] relates to Receptor-type tyrosine-protein kinase FLT3 (Homo sapiens), P36888 [D835V]. The data set is described as follows: Binding affinity to human partial length FLT3 D835V mutant (V592 to Y969 residues) expressed in bacterial expression system assessed as residual binding level at 1 uM by Kinomescan method relative to control. The method in brief:
as §1

For data set [10], the target named is Mast/stem cell growth factor receptor Kit (Homo sapiens, UniProt P10721). The data set is described as follows: Binding affinity to wild-type human partial length autoinhibited KIT (Y545 to D952 residues) expressed in mammalian expression system assessed as residual binding level at 1 uM by Kinomescan method relative to control.
For data set [11], the target named is Dual specificity mitogen-activated protein kinase kinase 5 (Homo sapiens) (UniProt Q13163). Nature of the data set: Binding affinity to wild-type human partial length MEK5 (L98 to P448 residues) expressed in mammalian expression system assessed as residual binding level at 1 uM by Kinomescan method relative to control.
In data set [12] the target is Phosphatidylinositol 4-kinase beta (Homo sapiens) (UniProt Q9UBF8). The data set is described as follows: Binding affinity to wild-type human full length PIK4CB (M1 to M828 residues) expressed in mammalian expression system assessed as residual binding level at 1 uM by Kinomescan method relative to control. The method in brief:
as §2

In data set [13] the test system is Proto-oncogene tyrosine-protein kinase receptor Ret (Homo sapiens), P07949 [V804L]. Nature of the data set: Binding affinity to human partial length RET V804L mutant (E713 to D1014 residues) expressed in bacterial expression system assessed as residual binding level at 1 uM by Kinomescan method relative to control. The method in brief:
as §1

Data set [14] has as its target Serine/threonine-protein kinase WNK2 (Homo sapiens) (UniProt Q9Y3S1). Nature of the data set: Binding affinity to wild-type human partial length WNK2 (V47 to D482 residues) expressed in mammalian expression system assessed as residual binding level at 1 uM by Kinomescan method relative to control.
Data set [15] addresses Serine/threonine-protein kinase WNK4 (Homo sapiens) (UniProt Q96J92). The data set is described as follows: Binding affinity to wild-type human partial length WNK4 (A31 to D461 residues) expressed in mammalian expression system assessed as residual binding level at 1 uM by Kinomescan method relative to control.
Data set [16] concerns the target Serine/threonine-protein kinase 32B (Homo sapiens) (UniProt Q9NY57). The data set is described as follows: Binding affinity to wild-type human full length YANK2 (M1 to S414 residues) expressed in bacterial expression system assessed as residual binding level at 1 uM by Kinomescan method relative to control. The method in brief: as §3
Data set [17] deals with Epithelial discoidin domain-containing receptor 1 (Homo sapiens, UniProt Q08345). Nature of the data set: Inhibition of DDR1 (unknown origin) using poly(4:1 Glu,Tyr) peptide as substrate preincubated for 1 hr followed by addition of ATP and measured after 30 mins by ADP-Glo bioluminescence assay.
The nature of data set [18]: AUC (0 to infinity) in Sprague-Dawley rat at 1 mg/kg, iv. The conditions noted are these: in vivo. In kind it is ADME, organism-based. On the set-up: dose 1 mg/kg, time infinity, route intravenous. The essentials: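 Male Sprague-Dawley rats (6–8 weeks) fasted overnight, dosed IV or orally; compound dissolved in 5% DMSO/40% PEG400/55% saline (dosing solution 1 mg/mL). Blood (~0.2 mL) from jugular vein into heparin; IV sampling 1 min–8 h, oral 5 min–24 h. Plasma separated by centrifugation at 2–8 °C, stored at −80 °C until analysis.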

Data set [19] can be described thus: Apparent volume of distribution in Sprague-Dawley rat at 1 mg/kg, iv. In kind it is ADME, organism-based. The conditions noted are these: in vivo, read-out: Vz.
In data set [20] the test system is EOL1. The data set is described as follows: Antitumor activity against human EOL-1 cells xenografted in nu/nu mouse assessed as induction of apoptosis at 25 to 100 mg/kg/day, ip by DAB staining-based TUNEL assay. Format: functional, organism-based. The essentials:
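Female nu/nu mice (6 weeks) given subcutaneous right-flank injection of 5 million EOL-1 cells in PBS/Matrigel 1:1. At 200–400 mm3 tumors, randomized to groups of 6 and dosed daily i.p. for 14 days at 25, 50 or 100 mg/kg/d in 0.5% methylcellulose/0.4% Tween80. Tumor volume = W²×L/2, measured daily.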
On the technique in general: A xenograft is tissue or cells of one species grown in another, often human tumour cells in immunodeficient mice.

Calls of active or inactive are those of the source. The calls are words filed in the database; no cut-off is given here.

Sequence of Death-associated protein kinase 2 (Homo sapiens) (Q9UIK4 whole entry, looked up, the tested form may be a part): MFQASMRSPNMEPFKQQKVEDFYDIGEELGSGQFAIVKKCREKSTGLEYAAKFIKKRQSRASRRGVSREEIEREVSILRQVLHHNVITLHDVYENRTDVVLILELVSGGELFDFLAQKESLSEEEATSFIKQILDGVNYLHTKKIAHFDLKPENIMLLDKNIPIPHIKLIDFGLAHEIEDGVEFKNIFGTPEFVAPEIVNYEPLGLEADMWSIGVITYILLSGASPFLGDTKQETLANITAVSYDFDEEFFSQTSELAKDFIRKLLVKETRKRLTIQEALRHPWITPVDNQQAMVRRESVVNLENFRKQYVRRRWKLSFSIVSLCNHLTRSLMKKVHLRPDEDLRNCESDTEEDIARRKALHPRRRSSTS
Sequence of Serine/threonine-protein kinase 32B (Homo sapiens) (Q9NY57 whole entry, the tested form may be a part): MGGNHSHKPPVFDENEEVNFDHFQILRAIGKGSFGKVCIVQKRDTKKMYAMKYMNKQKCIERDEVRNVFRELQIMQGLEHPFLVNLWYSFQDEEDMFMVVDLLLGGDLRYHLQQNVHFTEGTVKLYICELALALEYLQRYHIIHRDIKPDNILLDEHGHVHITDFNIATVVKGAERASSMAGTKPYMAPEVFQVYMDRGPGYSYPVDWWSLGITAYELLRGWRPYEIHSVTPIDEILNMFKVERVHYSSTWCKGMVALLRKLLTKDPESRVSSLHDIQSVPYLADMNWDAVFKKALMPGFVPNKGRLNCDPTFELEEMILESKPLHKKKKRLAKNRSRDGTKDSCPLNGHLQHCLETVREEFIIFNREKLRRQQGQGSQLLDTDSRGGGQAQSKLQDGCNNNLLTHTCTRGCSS
Sequence of Serine/threonine-protein kinase WNK4 (Homo sapiens) (Q96J92 whole entry, the tested form may be a part): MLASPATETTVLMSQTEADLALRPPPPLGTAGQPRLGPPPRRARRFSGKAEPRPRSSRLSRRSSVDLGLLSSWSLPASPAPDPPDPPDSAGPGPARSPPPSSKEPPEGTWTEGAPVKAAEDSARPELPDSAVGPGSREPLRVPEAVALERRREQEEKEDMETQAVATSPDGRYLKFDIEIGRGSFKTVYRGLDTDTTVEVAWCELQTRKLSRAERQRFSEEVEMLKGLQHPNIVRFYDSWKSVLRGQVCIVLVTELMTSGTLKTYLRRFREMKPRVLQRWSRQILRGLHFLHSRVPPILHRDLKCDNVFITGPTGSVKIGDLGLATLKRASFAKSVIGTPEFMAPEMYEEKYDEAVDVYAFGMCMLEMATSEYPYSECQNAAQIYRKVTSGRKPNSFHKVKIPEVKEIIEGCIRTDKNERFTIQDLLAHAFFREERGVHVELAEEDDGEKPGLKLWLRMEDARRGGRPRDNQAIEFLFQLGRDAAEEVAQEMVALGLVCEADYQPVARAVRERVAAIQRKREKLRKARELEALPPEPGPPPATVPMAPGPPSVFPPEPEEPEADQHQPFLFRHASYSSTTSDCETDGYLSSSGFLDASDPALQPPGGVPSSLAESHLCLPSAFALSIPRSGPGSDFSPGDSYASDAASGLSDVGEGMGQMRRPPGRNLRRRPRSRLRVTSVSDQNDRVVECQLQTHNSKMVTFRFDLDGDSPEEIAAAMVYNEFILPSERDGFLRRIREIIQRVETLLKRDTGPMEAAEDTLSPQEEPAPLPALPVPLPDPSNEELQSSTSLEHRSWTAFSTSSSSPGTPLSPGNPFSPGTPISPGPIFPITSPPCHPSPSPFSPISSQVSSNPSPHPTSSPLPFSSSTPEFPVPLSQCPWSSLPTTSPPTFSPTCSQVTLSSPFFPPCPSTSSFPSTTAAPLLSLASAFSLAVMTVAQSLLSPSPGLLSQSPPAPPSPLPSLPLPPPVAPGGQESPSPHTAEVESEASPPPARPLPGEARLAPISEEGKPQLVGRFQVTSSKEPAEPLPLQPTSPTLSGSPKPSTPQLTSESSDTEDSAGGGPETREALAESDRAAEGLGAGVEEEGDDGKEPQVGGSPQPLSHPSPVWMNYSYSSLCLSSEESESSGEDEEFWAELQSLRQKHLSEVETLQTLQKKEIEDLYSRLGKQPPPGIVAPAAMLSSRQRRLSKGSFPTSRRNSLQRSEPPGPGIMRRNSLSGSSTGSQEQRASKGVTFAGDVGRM
Sequence of Mast/stem cell growth factor receptor Kit (P10721 whole entry, the tested form may be a part): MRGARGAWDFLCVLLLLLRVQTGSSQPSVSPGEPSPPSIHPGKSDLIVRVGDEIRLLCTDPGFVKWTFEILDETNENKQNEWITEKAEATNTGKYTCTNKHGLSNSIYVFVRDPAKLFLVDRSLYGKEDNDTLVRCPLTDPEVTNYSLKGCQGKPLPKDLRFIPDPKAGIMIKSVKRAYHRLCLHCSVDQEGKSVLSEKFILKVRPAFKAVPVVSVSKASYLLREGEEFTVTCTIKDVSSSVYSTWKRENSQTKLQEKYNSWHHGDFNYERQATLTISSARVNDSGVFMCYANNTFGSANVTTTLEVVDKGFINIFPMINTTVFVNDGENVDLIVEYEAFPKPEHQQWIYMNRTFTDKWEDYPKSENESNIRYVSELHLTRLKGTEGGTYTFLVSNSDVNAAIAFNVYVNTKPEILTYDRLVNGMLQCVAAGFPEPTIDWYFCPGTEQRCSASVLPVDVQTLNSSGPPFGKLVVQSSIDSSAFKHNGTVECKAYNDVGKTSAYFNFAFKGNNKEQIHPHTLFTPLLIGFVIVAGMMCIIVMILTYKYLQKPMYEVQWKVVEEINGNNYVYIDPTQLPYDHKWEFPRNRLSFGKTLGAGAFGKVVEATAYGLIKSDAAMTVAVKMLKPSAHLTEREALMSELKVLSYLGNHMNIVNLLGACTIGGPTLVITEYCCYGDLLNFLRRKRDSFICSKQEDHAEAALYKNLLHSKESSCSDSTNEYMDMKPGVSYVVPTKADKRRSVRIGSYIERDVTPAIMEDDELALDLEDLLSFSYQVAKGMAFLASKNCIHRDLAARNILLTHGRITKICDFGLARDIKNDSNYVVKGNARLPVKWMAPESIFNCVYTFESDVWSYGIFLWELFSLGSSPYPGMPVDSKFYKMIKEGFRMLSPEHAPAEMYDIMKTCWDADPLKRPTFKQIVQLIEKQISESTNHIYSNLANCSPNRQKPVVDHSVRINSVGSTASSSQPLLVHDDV
Sequence of ALK tyrosine kinase receptor (Homo sapiens), Q9UM73 [C1156Y] (Q9UM73 whole entry C1156Y, looked up, the tested form may be a part): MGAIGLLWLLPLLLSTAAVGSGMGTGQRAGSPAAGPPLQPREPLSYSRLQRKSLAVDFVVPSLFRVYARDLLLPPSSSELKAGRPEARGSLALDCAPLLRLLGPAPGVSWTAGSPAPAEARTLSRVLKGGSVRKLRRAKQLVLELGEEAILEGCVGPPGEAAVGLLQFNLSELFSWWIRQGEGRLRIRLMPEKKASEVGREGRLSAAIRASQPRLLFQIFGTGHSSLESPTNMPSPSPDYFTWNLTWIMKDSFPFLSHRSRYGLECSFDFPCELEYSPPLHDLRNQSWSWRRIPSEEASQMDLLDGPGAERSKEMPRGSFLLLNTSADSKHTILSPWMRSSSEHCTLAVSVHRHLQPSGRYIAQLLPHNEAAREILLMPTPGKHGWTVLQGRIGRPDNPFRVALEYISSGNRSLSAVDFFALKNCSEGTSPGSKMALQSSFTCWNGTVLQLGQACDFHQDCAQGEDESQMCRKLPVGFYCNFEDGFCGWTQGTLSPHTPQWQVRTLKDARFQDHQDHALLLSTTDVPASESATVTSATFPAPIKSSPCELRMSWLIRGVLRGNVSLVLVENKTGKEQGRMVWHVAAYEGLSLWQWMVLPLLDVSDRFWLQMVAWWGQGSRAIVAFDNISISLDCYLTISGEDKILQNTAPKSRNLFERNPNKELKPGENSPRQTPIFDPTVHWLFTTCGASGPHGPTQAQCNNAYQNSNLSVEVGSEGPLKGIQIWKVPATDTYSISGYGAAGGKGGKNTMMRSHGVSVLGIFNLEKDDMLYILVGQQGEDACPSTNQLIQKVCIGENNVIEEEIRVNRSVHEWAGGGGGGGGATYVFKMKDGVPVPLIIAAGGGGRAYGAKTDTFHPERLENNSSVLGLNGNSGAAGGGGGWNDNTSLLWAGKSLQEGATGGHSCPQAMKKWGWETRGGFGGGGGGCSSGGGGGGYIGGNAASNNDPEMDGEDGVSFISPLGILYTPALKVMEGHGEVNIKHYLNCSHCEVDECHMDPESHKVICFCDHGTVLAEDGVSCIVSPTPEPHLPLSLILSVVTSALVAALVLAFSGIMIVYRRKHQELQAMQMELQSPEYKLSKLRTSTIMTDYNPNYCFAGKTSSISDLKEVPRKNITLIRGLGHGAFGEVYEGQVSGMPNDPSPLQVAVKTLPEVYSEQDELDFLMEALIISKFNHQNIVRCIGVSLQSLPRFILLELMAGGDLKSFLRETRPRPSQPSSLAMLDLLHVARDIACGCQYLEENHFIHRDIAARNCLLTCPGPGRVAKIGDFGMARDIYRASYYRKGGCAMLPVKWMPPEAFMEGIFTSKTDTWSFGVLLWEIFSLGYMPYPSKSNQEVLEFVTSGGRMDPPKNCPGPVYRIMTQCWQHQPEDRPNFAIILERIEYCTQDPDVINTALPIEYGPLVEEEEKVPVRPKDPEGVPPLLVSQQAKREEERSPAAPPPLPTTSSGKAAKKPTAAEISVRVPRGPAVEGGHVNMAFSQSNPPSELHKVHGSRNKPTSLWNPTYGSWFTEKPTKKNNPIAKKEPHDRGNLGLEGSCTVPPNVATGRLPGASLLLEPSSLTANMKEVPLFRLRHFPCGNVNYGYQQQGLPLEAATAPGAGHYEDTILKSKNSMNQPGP
Sequence of Dual specificity mitogen-activated protein kinase kinase 5 (Homo sapiens) (Q13163 whole entry, the tested form may be a part): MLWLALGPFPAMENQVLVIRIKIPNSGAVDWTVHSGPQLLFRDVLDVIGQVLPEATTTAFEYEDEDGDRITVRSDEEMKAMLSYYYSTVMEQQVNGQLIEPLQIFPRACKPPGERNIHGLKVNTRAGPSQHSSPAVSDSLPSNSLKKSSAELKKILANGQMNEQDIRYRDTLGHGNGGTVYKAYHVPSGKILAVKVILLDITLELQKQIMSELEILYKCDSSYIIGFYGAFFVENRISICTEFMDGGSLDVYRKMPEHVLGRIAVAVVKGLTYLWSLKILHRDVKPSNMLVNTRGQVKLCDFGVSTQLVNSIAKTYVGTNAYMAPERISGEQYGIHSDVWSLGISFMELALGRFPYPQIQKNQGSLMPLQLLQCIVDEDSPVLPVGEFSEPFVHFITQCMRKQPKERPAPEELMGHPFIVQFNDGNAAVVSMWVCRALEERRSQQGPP

Consider `Cc1ccc(NC(=O)c2ccc(CN(CCN(C)C)C(=O)c3cccnc3)cc2)cc1Nc1nccc(-c2cccnc2)n1`, for which the Activity in [1] was 94%; in data set [2], 100%; in [3] it was 100%; in data set [4], 91%; in data set [5], 87%; in data set [6], 81%. In addition, the Activity in data set [7] worked out at 94%; in [8] it was 89%; in [9] it was 100%; in [10], 100%; in data set [11], 100%; in data set [12], 100%. Also, the Activity in data set [13] worked out at 97%; in data set [14], 100%; in [15] it was 100%; in data set [16], 82%. Besides, the IC50 in data set [17] worked out at 2460 nM. In [18], the AUC(0-inf) is 541 ng·h/mL. The Vd in data set [19] is 5.98 L/kg. Also, the outcome in data set [20] was Active.

By IC50 is commonly meant the concentration that gives 50% inhibition. As a reminder, the AUC(0-inf) is total exposure, with the tail of the curve extrapolated. Lower therefore signals less exposure.
